FN deposit inh – inhibitors of fibronectin matrix deposition, primary screen, AH1F cells, Alexa488-fibronectin fluorescence, plate reader | AH1F fibroblasts, overnight | inhibition, % at 12.6 µM | actives 0.086% (n = 350,000) | AID 743247, 2014;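 active = mean inhibition across replicates of 30% or more, regardless of how many single replicates reach that level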;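 also: positive control wells lacked labelled fibronectin entirely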
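test system = AH1F fibroblasts assembling fluorescent fibronectin matrix | quantity = 10000 AH1F cells per well | buffer or medium = DMEM plus 2% serum, read in PBS | doses = single dose, pinned | incubation = 1 h cell attachment, overnight exposure to compound and label | detection = fluorescence at 485 nm excitation, 525 nm emission | read-out basis = inhibition from reduced deposited-fibronectin fluorescence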
ERp5 inh – inhibitors of ERp5-driven insulin aggregation, primary screen, biochemical, turbidity, absorbance 650 nm, single point; Protein disulfide-isomerase A6 (Homo sapiens), Q15084; 90 min; inhibition, % at 9.99 µM; actives 0.05% (n = 350,000); AID 651711, 2012;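 active = mean replicate inhibition above about 25%, with every replicate also reaching it, limit read from the data, passing the limit was not always enough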
AF4-AF9 inh – inhibitors of AF4 peptide binding to AF9, primary screen, biochemical, AlphaScreen, biotin-AF4 peptide, FLAG-AF9, single point. Protein AF-9 (Homo sapiens), P42568. inhibition, % at 10 µM. actives 0.47% (n = 350,000);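 active = every replicate reaching a set inhibition limit, whatever the replicate mean, cut at about 25% in these data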;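 also: 0% = plate neutral control median and 100% = total signal loss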
SIRT5 block – SIRT5 desuccinylase inhibitors, primary screen, biochemical, fluorescence imaging, single point, set 5. NAD-dependent protein deacylase sirtuin-5, mitochondrial (Homo sapiens), Q9NXA8. Purified SirT5, succinyl-peptide AMC, trypsin-coupled fluorescence. inhibition, % at 15 µM. actives 1.1% (n = 330,000). AID 652115, 2013; in the data active = inhibition above about 15%
Target sequence (Q9NXA8 whole entry, looked up): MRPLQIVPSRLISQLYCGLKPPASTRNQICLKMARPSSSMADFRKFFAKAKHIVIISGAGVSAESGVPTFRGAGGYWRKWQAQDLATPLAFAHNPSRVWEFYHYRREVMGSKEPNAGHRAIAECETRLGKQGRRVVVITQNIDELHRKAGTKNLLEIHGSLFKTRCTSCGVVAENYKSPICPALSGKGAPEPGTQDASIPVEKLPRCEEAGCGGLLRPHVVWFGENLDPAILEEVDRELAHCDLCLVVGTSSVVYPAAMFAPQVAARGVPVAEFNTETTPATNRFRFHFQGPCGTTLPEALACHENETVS
PDI inh – inhibitors of human PDI, primary screen, biochemical, turbidity, single point, plate reader; Protein disulfide-isomerase (Homo sapiens), P07237; PDI insulin aggregation turbidity, A650, 90 min; inhibition, % at 10 µM; actives 0.052% (n = 350,000);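 active = mean inhibition across replicates of 30% or more, whatever share of single replicates reach that level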
The depositor's hits bear a star; · = not tested or not shown. Only some compounds are listed: those with a hit (about 1.3% of all), similar ones and a draw of the others.

SMILES | FN deposit inh | ERp5 inh | AF4-AF9 inh | SIRT5 block | PDI inh
CN1C(=O)N(C)N(Cc2ccccc2)C(=O)N1Cc1ccccc1 | 5 | 3 | -4 | · | ·
COc1ccc2c3c(n(C)c2c1)[C@H](CO)N(Cc1ccncc1)CC31CCN(C(=O)C2CCC2)CC1 | · | -14 | -4 | 2 | ·
C/C=C/c1ccc([C@@H]2[C@@H](CN(C(=O)COC)C(C)C)N(C(C)=O)[C@H]2CO)cc1 | 8 | -2 | -1 | 17* | ·
CN(C)c1ccc2nc3ccc(=O)cc-3sc2c1 | 1 | -9 | 66* | 2 | 4
CC(C)NC(=O)Nc1ccc2c(c1)CC(=O)N([C@H](C)CO)C[C@H](C)[C@H](CN(C)C(=O)NC1CCCCC1)O2 | · | -1 | -4 | 1 | ·
CCC(=O)N(C)C[C@H]1Oc2cc(-c3ccc(C#N)cc3)ccc2S(=O)(=O)N([C@@H](C)CO)C[C@@H]1C | 6 | 85* | -1 | 3 | ·
O=C(Cn1cnc2c(NCc3ccccc3)ncnc21)NCc1ccc2c(c1)OCO2 | 6 | -1 | -1 | 27* | 0
COc1ccc(NC(=O)c2cccnc2N2CCCCC2)cc1 | · | · | · | · | 2
CO[C@@H]1CN(C)C(=O)c2cc(NC(=O)NC(C)C)ccc2OC[C@@H](C)N(CC2CC2)C[C@H]1C | 7 | 5 | -2 | 1 | ·
COc1ccc(C(=O)CCC(=O)Nc2cccc(Cl)c2)cc1 | -2 | 5 | -20 | 5 | -2
COCCN(C(=O)COC(=O)c1cc2c(s1)CCC2)c1c(N)n(Cc2ccccc2)c(=O)[nH]c1=O | · | 4 | -13 | 15* | 5
Cc1ccc(Cn2c(O)c(N=O)c3ccccc32)cc1 | · | -1 | 5 | -5 | -6
O=C(COC(=O)c1cccc(S(=O)(=O)Nc2ccc(F)cc2)c1)NCCN1C(=O)CSC1=O | 0 | -22 | -4 | 17* | -3
COc1cc(/C=N/NC(=O)c2cccnc2)cc(Br)c1O | -5 | 2 | -1 | 4 | 4
C[C@@H]1CN([C@@H](C)CO)C(=O)c2cccc(NS(=O)(=O)c3cn(C)cn3)c2O[C@H]1CN(C)C(=O)Nc1cccc2ccccc12 | -4 | -3 | 0 | 29* | ·
O=C(NCC[C@@H]1CC[C@@H](NS(=O)(=O)c2ccc(Cl)cc2)[C@H](CO)O1)c1ccccc1F | · | 5 | -2 | 18* | ·
COc1ccc(-c2nc(C#N)c(N3CCCCCC3)o2)cc1OC | · | 2 | 27* | -54 | -2
CCCC#Cc1ccc2c(c1)O[C@@H](CN(C)C(=O)c1ccccc1F)[C@H](C)CN([C@@H](C)CO)S2(=O)=O | -13 | -4 | 0 | 14 | ·
COc1ccc(OC)c(C(=O)COC(=O)CNC(=O)c2ccccc2)c1 | -21 | 2 | -6 | 15* | 4
Cc1noc(NS(=O)(=O)c2ccc(NC(=O)CSc3nc4c(cc3C#N)CCCCC4)cc2)c1C | · | · | · | · | -2
CC(C)Sc1nc2c(cnn2-c2ccc(F)cc2)c(=O)[nH]1 | 2 | -7 | -4 | 4 | 6
CCOC(=O)c1c(NC(=O)c2ccccc2)sc2c1CCc1ccccc1-2 | 5 | -1 | 0 | -4 | 11
COc1ccc(CNC(=O)c2cc(=O)c3ccc(C)c(C)c3o2)cc1 | 1 | -1 | 0 | -3 | -1
CCCC#Cc1ccc2c(c1)O[C@H](CN(C)C(=O)Nc1ccc(OC)cc1)[C@@H](C)CN([C@@H](C)CO)S2(=O)=O | · | -10 | 2 | 18* | ·
COc1ccc2nc3cccc(OC)c3nc2c1 | · | 3 | 2 | -4 | -26
SMILES | FN deposit inh | ERp5 inh | AF4-AF9 inh | SIRT5 block | PDI inh
C[C@@H]1CN([C@H](C)CO)C(=O)c2cc(NS(=O)(=O)c3ccccc3)ccc2O[C@H]1CN(C)Cc1ccc(-c2ccccc2)cc1 | · | -4 | -1 | 16* | ·
CN(C)CCCN1c2ccccc2CCc2ccccc21 | 16 | 4 | 4 | -5 | 2
CCN1CCc2c(sc(NC(=O)c3ccc(S(=O)(=O)N(C)CC4CCCO4)cc3)c2C(N)=O)C1 (stereo unspecified) | 1 | -3 | 3 | 24* | -3
Cc1ccc(S(=O)(=O)NCC(=O)N2CCC(C)CC2)cc1 | 3 | -7 | 48* | -1 | 6
CC1CCN(C(=O)CSc2nnc(CNC(=O)c3ccc(S(=O)(=O)N(C)C)cc3)o2)CC1 | -7 | 4 | -1 | 1 | -22
O=C(NCC(c1ccco1)N1CCN(c2ccccc2F)CC1)C1CCCCC1 (stereo unspecified) | 0 | -5 | 1 | 20* | 6
COc1ccc(-c2ccc(NCCN3CCOCC3)nn2)cc1OC | 1 | 1 | 1 | 16* | 11
COc1ccc(CC(N)c2csc(Nc3ccc(C(C)=O)cc3)n2)cc1 (stereo unspecified) | 4 | 4 | 0 | -6 | -3
Cc1nc2ncccn2c1-c1csc(Nc2ccc(O)cc2)n1 | · | -6 | 3 | 0 | 53*
CCCCC(=O)NC(c1ccc(N(C)C)cc1)c1ccc2cccnc2c1O (stereo unspecified) | 12 | 4 | 57* | -1 | 0

Bioassay records as filed in PubChem BioAssay.
